Screens (PubChem BioAssay)
5-HT1A blocker: human 5-HT1a receptor antagonists, primary screen, cell-based, CHO, Ga15 NFAT-bla reporter | 5-hydroxytryptamine receptor 1A (Homo sapiens), P08908 | CHO 5-HT1a Ga15 NFAT-bla reporter, antagonist mode | hit rate 0.68% among 62,000 | inhibition, % at 10 µM;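 active means inhibition above the mean of all tested compounds plus 3 SD, cut at about 43% in these data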;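 further: receptor stimulated by 5-CT agonist at 100 nM near EC80; beta-lactamase reporter measured by ratiometric fluorescence of a cleavable substrate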
S1P1 ag-PAM: S1P1 agonists and agonism potentiators, primary screen, cell-based, primary and confirmation screens, CRE-bla reporter; hit rate 0.57% among 56,000; activation, % at 9.5 µM; S1P1 CRE-bla cells, forskolin, beta-lactamase FRET, potentiator mode; S1P1 agonist co-added at EC20, 2 nM; 100% = saturating reference agonist, 0% = basal;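 active means activation above a cutoff set at the mean activation of all tested compounds plus 3 SD, cut at about 54% in these data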;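 further: forskolin at 4 µM as EC80 and the EC20 agonist is SEW2871; 100% = SEW2871 at its EC100 plus forskolin at EC80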
S1P3 ag: human S1P3 receptor agonists, primary screen, cell-based, primary and confirmation, NFAT-BLA reporter; Sphingosine 1-phosphate receptor 3 (Homo sapiens), Q99500; activation, % at 4.5 µM; hit rate 0.1% among 60,000; S1P3 NFAT-BLA reporter cells, agonism, FRET ratio; relative to 1 µM S1P, basal subtracted;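 active means activation above the screen-wide mean plus 3 SD, cut at about 4.5% in these data, passing the limit was not always enough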
Target sequence (Q99500 whole entry, looked up): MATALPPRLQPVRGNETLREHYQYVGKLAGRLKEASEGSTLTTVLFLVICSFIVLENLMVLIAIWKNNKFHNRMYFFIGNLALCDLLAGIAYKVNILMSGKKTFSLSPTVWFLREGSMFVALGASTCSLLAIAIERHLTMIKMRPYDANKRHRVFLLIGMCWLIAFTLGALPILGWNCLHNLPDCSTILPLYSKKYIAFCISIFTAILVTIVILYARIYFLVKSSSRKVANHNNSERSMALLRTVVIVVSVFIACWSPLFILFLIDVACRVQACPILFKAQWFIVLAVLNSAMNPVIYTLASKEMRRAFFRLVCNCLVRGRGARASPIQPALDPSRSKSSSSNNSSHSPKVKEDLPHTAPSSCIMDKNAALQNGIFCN
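Measure – % activation relative to 1 µM S1P (100%), per plate · System – stable CHO line with human S1P3, Gα16, NFAT-BLA reporter · Timing – cells plated overnight, compound 4 h 37 °C, substrate 2 h RT · Technique – fluorescent BLA substrate, ex 405 nm, em 460/535 nm ratio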
HTR1E antagonist: 5-HT1E receptor antagonists, primary screen, cell-based, HTS; CHO 5-HT1E Ga15 NFAT-bla reporter, FRET, antagonist; 5-hydroxytryptamine receptor 1E (Homo sapiens), P28566; hit rate 0.99% among 65,000; inhibition, % at 6 µM;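 active means inhibition above a set limit, the mean inhibition across every tested compound plus 3 SD, cut at about 29% in these data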;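 further: signal is the 460 over 535 nm emission ratio of beta-lactamase substrate; 0% = agonist plus DMSO wells and 100% = wells without agonist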
HTR1E agonist: 5-HT1E receptor agonists, primary screen, cell-based, HTS | CHO 5-HT1E Ga15 NFAT-bla reporter, FRET; 0% DMSO wells, 100% control agonist wells | 5-hydroxytryptamine receptor 1E (Homo sapiens), P28566 | activation, % at 6 µM | AID 574, 2007 | hit rate 0.69% among 65,000;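 active means activation above a set limit, the screen-wide mean activation plus 3 SD, cut at about 8.5% in these data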;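 further: 100% = positive control agonist at 1 µM giving full maximal response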
HTR1A agonist: human 5-HT1a receptor agonists, primary screen, cell-based, CHO, Ga15 NFAT-bla reporter | hit rate 0.56% among 65,000 | CHO 5-HT1a Ga15 NFAT-bla reporter, FRET ratio; 0% basal, 100% maximal reference agonist | activation, % at 10 µM | 5-hydroxytryptamine receptor 1A (Homo sapiens), P08908;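 active means activation above the screen-wide mean activation plus 3 SD, cut at about 19% in these data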;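 further: 0% = DMSO wells and 100% = 5-CT at EC100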
* = called active by the depositor; nt = not tested or not shown. Compounds with a hit are over-represented: about 3% of the library has one in this group of screens.

SMILES	5-HT1A blocker	S1P1 ag-PAM	S1P3 ag	HTR1E antagonist	HTR1E agonist	HTR1A agonist
N#CCCN1CCN(C(=S)c2ccc(-c3cc(Cl)ccc3Cl)o2)CC1	10	14	0	31*	0	-5
CC(=O)c1ccc(NC(=O)CSc2nnc(-c3ccoc3C)n2Cc2ccccc2)cc1	19	35	-1	10	-2	-3
COc1ccccc1N1CCN(C(c2ccc(F)cc2)c2nnnn2C(C)C)CC1 (stereo not given)	43*	-14	-1	7	1	-3
CSc1nc2ccc(Nc3nc(N4CCOCC4)nc(N4CCOCC4)n3)cc2s1	12	-35	-1	33*	-1	0
O=C(COC(=O)c1ccco1)NCc1ccco1	8	1	-1	6	0	-2
Cn1c(=O)[nH]c(=O)c2c1nc(NCc1ccccc1)n2CC(O)c1ccccc1 (stereo not given)	-16	-25	-1	-7	1	-1
C=CCNc1nc(-c2ccccc2)nc(-n2ccnc2)n1	8	-18	-1	14	2	0
Nc1nonc1C(=O)OCC(=O)N1CCCCC1	5	4	0	6	1	0
O=C(NCCc1ccc(Cl)cc1)c1ncn[nH]1	-4	-11	0	6	10*	-1
COc1ccc(C2C=C(c3ccc(Cl)cc3)Nc3nc(NC(C)=O)nn32)cc1 (stereo not given)	nt	25	-1	14	0	-2
O=C(C1CCCCC1)N1CCN(c2ncccn2)CC1	8	-17	-1	-3	-1	-1
CCn1c(=O)cc(C(=O)OC)sc1=Nc1ccc(F)c(F)c1	6	5	0	38*	1	0
COc1ccc(C(c2nnnn2C2CCCCC2)N2CCN(c3ccccc3)CC2)cc1 (stereo not given)	52*	13	-2	3	0	-1
c1ccc(CN2CCN(c3ncnc4c3[nH]c3ccccc34)CC2)cc1	nt	63*	-6	35*	1	1
CCc1nc(Nc2ccc(N3CCN(C(C)=O)CC3)cc2)c2oc3ccccc3c2n1	1	-35	0	34*	0	4
COc1ccccc1N1CCN(Cc2ccc(Br)o2)CC1	10	-3	-1	-2	6	-1
Cc1cc(C(=O)CSc2nnc(-c3ccco3)o2)c(C)n1CC1COc2ccccc2O1 (stereo not given)	-1	17	-1	-1	1	30*
CN(C)c1ccc(C2C=C(c3ccc(Cl)cc3OC(F)F)Nc3ncnn32)cc1 (stereo not given)	2	-33	1	24	5	28*
COc1cccc(C(=O)Nc2cc(C)c3c(=O)oc4ccccc4c3n2)c1	-12	-5	-1	2	-1	25*
COC(=O)c1cnn2c(C)c(Cc3cccc(F)c3)c(C)nc12	-8	-13	-1	30*	1	3
Cc1nnc2ccc(Oc3ccc(-c4ccccc4)cc3)nn12	1	68*	-1	8	0	0
COC(=O)c1ccc(CC(=O)c2ccc(O)cc2O)o1	-18	14	0	11	0	0
Cc1ccc(C(=O)Nc2nc3ccccc3c(=O)s2)cc1	67*	-11	1	-5	0	-2
CC(=O)Nc1nc2n(n1)C(c1ccc(F)cc1)C=C(c1ccccc1)N2 (stereo not given)	20	30	0	25	-1	0
N#Cc1nc(COc2ccccc2)oc1N1CCC(Cc2ccccc2)CC1	49*	8	-1	2	-1	-4
SMILES	5-HT1A blocker	S1P1 ag-PAM	S1P3 ag	HTR1E antagonist	HTR1E agonist	HTR1A agonist
Cc1ccc(S(=O)(=O)C2(C(=O)O)CCCC2)cc1C	-3	6	-1	-3	0	1
CCc1cc2ccc(C)cc2nc1SCC(=O)N1CCN(C(=O)c2ccco2)CC1	19	-16	-1	-17	1	-1
CC(C)(C)c1cccc(/C=N/O)c1O	nt	-20	-2	30*	0	2
Cc1onc(-c2ccccc2)c1C(=O)Nc1cc(C(F)(F)F)ccc1N1CCOCC1	26	6	-1	41*	0	-4
O=C(c1ccco1)N(CCCN1CCOCC1)c1nc(-c2ccc(F)cc2)cs1	14	9	-1	8	1	0
CCOC(=O)c1[nH]c(C)c(C(=O)Nc2cc(Cl)ccc2C)c1C	32	0	-1	44*	0	-3
Cc1sc2ncnc(Sc3nnnn3-c3ccccc3)c2c1C	42	87*	-1	26	-1	-4
O=C(O)C1CCCN1S(=O)(=O)c1ccc2ccccc2c1 (stereo not given)	-3	nt	nt	-9	0	-1
COc1ccccc1CN(Cc1cc2c(C)ccc(C)c2[nH]c1=O)Cc1nnnn1Cc1ccco1	17	-14	0	1	0	2
COCCn1nnnc1C(C(C)C)N(Cc1cccnc1)Cc1ccccc1Cl (stereo not given)	14	12	-1	-2	-1	-1
CCOc1ccc(-c2nnn(CC(=O)NCc3cccs3)n2)cc1	4	12	0	2	0	-1
CC(=O)N1CCc2cc(S(=O)(=O)CCC(=O)N3CCN(C(=O)c4ccco4)CC3)ccc21	2	17	-1	31*	0	-1
O=C(CSc1n[nH]c(-c2ccco2)n1)N1c2ccccc2Sc2ccccc21	30	23	0	37*	-1	-1
COc1ccc(OC)c(C2NC(=O)NC(C)=C2C(=O)Nc2ccc(C)cc2)c1 (stereo not given)	-3	-14	-1	0	1	-1
O=c1c2ccccc2nc(SCc2cccc(F)c2)n1Cc1ccco1	42	-13	-1	-2	2	0
Cc1cc(C(C)(C)C)cc(C)c1CC1=NCCN1	nt	18	-4	-3	89*	43*
CCN1CCN(Cc2ccc(NC(=O)Nc3ccc(SC)cc3)cc2)CC1	13	-12	-1	-8	0	0
OCCN1CCN(Cc2cccc(Oc3ccc(Cl)cc3)c2)CC1	1	-38	-1	8	10*	0
CC1CCN(S(=O)(=O)c2ccc(S(=O)(=O)NCC3COCCO3)cc2)CC1 (stereo not given)	-18	-3	0	5	26*	-2
